Tn7 DDE FP – DD(E)-Tn7 binding inhibition, primary FP screen. FP displacement of FITC-Tn7 peptide from fibrin DD(E); 0% = median of compound wells per plate. P02675. inhibition, % at 8.3 µM. hit rate 0.13% among 370,000;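 active = inhibition above the mean of compounds falling within the control limits plus 3 SD of them, cut at about 14% in these data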
Target sequence (P02675 whole entry, looked up): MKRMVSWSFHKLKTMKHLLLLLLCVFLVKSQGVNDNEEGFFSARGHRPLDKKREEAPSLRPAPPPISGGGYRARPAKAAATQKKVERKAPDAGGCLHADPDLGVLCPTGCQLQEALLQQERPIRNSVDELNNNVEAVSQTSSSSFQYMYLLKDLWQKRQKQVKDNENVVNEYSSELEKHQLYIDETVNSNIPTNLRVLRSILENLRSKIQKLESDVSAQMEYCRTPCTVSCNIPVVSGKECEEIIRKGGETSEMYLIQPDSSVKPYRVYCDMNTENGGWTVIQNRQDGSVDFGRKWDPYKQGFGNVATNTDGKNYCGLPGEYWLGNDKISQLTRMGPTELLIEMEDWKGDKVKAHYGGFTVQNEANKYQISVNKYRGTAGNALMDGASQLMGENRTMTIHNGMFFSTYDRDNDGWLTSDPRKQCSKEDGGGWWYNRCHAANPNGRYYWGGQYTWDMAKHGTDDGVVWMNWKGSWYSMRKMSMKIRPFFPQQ
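Measure: % inhibition scaled between sample-field median and high-control FP; Test system: human fibrin DD(E); Quantity: 2 µM final DD(E) protein; Doses: one dose, 8.3 µM nominal; Schedule: compound with protein 10 min, then 3 h after probe, room temperature; Detection: fluorescence polarization; Medium: Tris buffer with calcium and detergent, pH 7.8.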
MT1-MMP act inh – inhibitors of human MT1-MMP activation; HT1080 RFP-PRO-GFP cells, GFP/RFP ratio fluorescence, overnight; percent of plate control window, DMSO zero; hit rate 0.061% among 360,000; GFP/RFP ratio change, % at 20 µM; AID 651647; P50281;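 active = GFP/RFP ratio change of at least 30% with cell ATP level not reduced by more than half and red fluorescence within 50% of control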
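Read-out: GFP/RFP fluorescence ratio; Test system: RFP-PRO-GFP reporter HT1080 cells; Compound dosing: single-point 20 µM compound, 1% DMSO; Times: overnight compound exposure at 37 °C.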
KLK7 zymogen act – proKLK7 (human) activation, primary screen; hit rate 0.9% among 370,000; activation, % at 7 µM; P49862; purified proKLK7, EDANS-DABCYL substrate fluorescence; 100% is mature enzyme control, 0% vehicle;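 active = activation above the mean of all tested compounds plus 3 SD, computed per campaign excluding outliers beyond control limits, cut at about 13% in these data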
Target sequence (P49862 whole entry, looked up): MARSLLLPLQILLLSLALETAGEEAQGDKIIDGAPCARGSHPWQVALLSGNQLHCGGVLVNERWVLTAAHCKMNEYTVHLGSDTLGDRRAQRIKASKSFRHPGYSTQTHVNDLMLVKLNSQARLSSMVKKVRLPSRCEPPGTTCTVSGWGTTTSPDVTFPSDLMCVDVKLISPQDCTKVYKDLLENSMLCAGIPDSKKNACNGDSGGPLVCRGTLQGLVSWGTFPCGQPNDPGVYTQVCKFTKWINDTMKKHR
SKN-1 block – C. elegans SKN-1 inhibition; AID 624304; inhibition, % at 21.8 µM; hit rate 0.49% among 360,000; C. elegans VP596 Pgst-4::GFP/RFP ratio, acrylamide-induced, 24 h;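 active = interference check ratio from 0.5 to 1.5 plus GFP to RFP signal ratio inhibition reaching or exceeding a fixed threshold, cut at about 30% in these data, passing the limit was not always enough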
Neddyl block – cullin neddylation inhibition; hit rate 0.58% among 360,000; TR-FRET cullin neddylation, biochemical; AID 651699; calls only at 25 µM; P61081+Q13564; in the data active = inhibition above about 36%
DDE Tn6 FP inh – DD(E)-Tn6 binding inhibition, primary FP screen. inhibition, % at 8.3 µM. AID 720509. Fibrin DD(E) TRITC-Tn6 fluorescence polarization displacement. hit rate 0.21% among 370,000;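 active = inhibition above a per-campaign cutoff: mean of compounds within control limits plus 3 SD, cut at about 15% in these data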
KLK7 act conf – confirmation of human kallikrein-7 zymogen activators. shares compounds with KLK7 zymogen act. purified proKLK7, EDANS-DABCYL substrate fluorescence; scaled: vehicle 0, mature enzyme 100. activation, % at 7 µM. hit rate 68% among 3,200. AID 686949;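 active = activation, as change over the incubation, above the mean of all tested compounds plus 3 SD, cut at about 13% in these data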
EDANS interfere – optically interferes with EDANS-DABCYL signal, flagging KLK7 hits | shares compounds with KLK7 zymogen act | EDANS-DABCYL substrate fluorescence interference, no enzyme, 4 h; solvent 0%, active enzyme control 100% | activation, % at 7 µM | hit rate 80% among 3,200 | AID 686952;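 active = activation above the all-compound mean plus 3 SD, ignoring values outside control-based bounds, cut at about 4.8% in these data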;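 note: value is the 4 h activation minus the activation read at time zero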
K7 EDANS ctr – EDANS fluorescence interference in dose response, no enzyme; shares compounds with KLK7 zymogen act; EDANS-DABCYL peptide fluorescence interference; EC50, µM; hit rate 20% among 250; AID 720493;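 active = compounds that raise the fluorescence signal in this interference counterscreen, with EC50 at or below 10 µM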;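 note: intact quenched peptide substrate alone read at 355 nm excitation and 520 nm emission; signal is fluorescence gain from T0 to T4 after four hours at room temperature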
Of the large screens only hits and unclear results are named; the others gave an inactive call (follow-up assays come after a bar, where shown). Sampled rows, rich in hits. Any-hit rate of the full collection: about 2.2%.

O=c1[nH][nH]c(C(F)(F)F)c1C=Nc1ccccc1Cl	none
O=C(Cn1cc(C(F)(F)F)ccc1=O)NCc1ccc(F)cc1	none
CCOC(=O)c1cc2c(=O)n3ccccc3nc2n(Cc2ccco2)c1=NC(=O)c1ccc(OC)cc1	KLK7 zymogen act 12.7 (not shown: Neddyl block) | KLK7 act conf 105.2 | EDANS interfere 104.0
CC1CN(Cc2c(O)ccc3c(=O)c(-c4ccccc4)coc23)CC(C)O1 (stereo not drawn)	KLK7 zymogen act 82 (not shown: Neddyl block) | KLK7 act conf 27 | EDANS interfere 26
COc1ccc(CC(=O)Nc2ccc3nc(C)sc3c2)cc1OC	none
COc1ccc(C2Nc3ccccc3C(=O)N2NS(=O)(=O)c2ccccc2)c(OC)c1 (stereo not drawn)	KLK7 zymogen act 17.8 (not shown: Neddyl block) | KLK7 act conf 35.1 | EDANS interfere 31.9
COc1ccccc1CNC(=O)c1cccc(S(=O)(=O)N2CCN(C)CC2)c1	none
CS(=O)(=O)c1cccc(C(=O)Nc2ccc(-c3nc4ccccc4[nH]3)cc2)c1	KLK7 zymogen act 84 (not shown: Neddyl block) | KLK7 act conf 55 | EDANS interfere 63
Cc1cccc(NC(=O)C2CCN(S(=O)(=O)c3ccc4ccccc4c3)CC2)n1	none
O=c1c2ccccc2c(/C=N/c2n[nH]c(CCCO)n2)c(O)n1-c1ccccc1Cl	KLK7 zymogen act 27 | KLK7 act conf inactive | EDANS interfere 5.8
C=C(C)Cn1c2ccc(NC(=O)NCC)cc2c(=O)n1C	KLK7 zymogen act 39.0 (not shown: Neddyl block) | KLK7 act conf 52.9 | EDANS interfere 58.2
Cc1cccc(C)c1N1C(=O)CC(N(O)c2ccccc2)C1=O (stereo not drawn)	KLK7 zymogen act 277 | KLK7 act conf 224 | EDANS interfere 254
COc1ccc2cc(-c3ccccc3)ncc2c1	none
COc1ccc(C(=O)NCC(=O)OCC(=O)c2ccccc2Br)cc1OC	none
O=C(NCCN1CCOCC1)c1ccccc1N1C(=O)[C@@H]2Cc3c([nH]c4ccccc34)C(c3ccccc3)N2C1=O (stereo partly drawn)	none
Cc1ccc2c(c1)[C@@H]1CN(C)CC[C@@H]1N2S(=O)(=O)c1ccc([N+](=O)[O-])cc1	none
COc1cc(/C=N/NC(=O)/C(=C\c2ccc([N+](=O)[O-])cc2)NC(=O)c2ccccc2)cc(OC)c1O	none
COc1ccc(-c2nnc(SCC(=O)Nc3ccc(Oc4ccccc4)cc3)n2Cc2ccco2)cc1	none (no result: MT1-MMP act inh, SKN-1 block, Neddyl block)
COc1ccc(C2C3=C(CC(C)(C)CC3=O)Nc3nc(C)nn32)cc1OC (stereo not drawn)	none
CC(=O)N(C(C)=O)c1ncc2c([nH]c3ccccc32)c1C#N	KLK7 zymogen act 18.8 (not shown: Neddyl block) | KLK7 act conf 24.6 | EDANS interfere 24.8
CCOC(=O)N1CCN(C(=O)Nc2ccc3nc(C)c(C)nc3c2)CC1	KLK7 zymogen act 16 (not shown: Neddyl block) | KLK7 act conf 39 | EDANS interfere 33
Nc1ccc(/C=C/c2ccc3ncccc3c2)cc1	none
COc1ccc(-c2cc(C(=O)OCC(=O)NC3CC3)c3ccccc3n2)cc1	KLK7 zymogen act 16, Neddyl block active | KLK7 act conf inactive | EDANS interfere 9.7
CC(C)N(CCC(=O)c1ccc2ccccc2c1)Cc1ccccc1	KLK7 zymogen act 14.4 | KLK7 act conf 14.8 | EDANS interfere 17.9
COCCOC(=O)c1[nH]c2c(c1C)C(=O)CC(c1ccc(OC)c(OC)c1)C2 (stereo not drawn)	none
CN1CCN(S(=O)(=O)c2ccc(NC(=O)c3csc4ccccc34)cc2)CC1	none (no result: Tn7 DDE FP, KLK7 zymogen act, DDE Tn6 FP inh)
Cc1cc(N2CCC(N(C)C3CCCC3)CC2)nc2cc(O)ccc12	KLK7 zymogen act 15.9 (not shown: Neddyl block) | KLK7 act conf 24.8 | EDANS interfere 30.9
O=[N+]([O-])c1cccc(COc2ccccc2CN2CCOCC2)c1	none
O=C(c1cnn2c(C(F)(F)F)cc(-c3cccs3)nc12)N1CCCC1	KLK7 zymogen act 16, Neddyl block active | KLK7 act conf 13 | EDANS interfere 14
CCCNC(=O)COC(=O)c1cc(-c2ccc(OC)cc2)nc2ccccc12	KLK7 zymogen act 52.0 (not shown: Neddyl block) | KLK7 act conf inactive | EDANS interfere inactive
Cc1ccc(-c2cc(C(=O)NN=Cc3c4ccccc4cc4ccccc34)[nH]n2)cc1C	none (no result: MT1-MMP act inh, SKN-1 block, Neddyl block)
O=C(Oc1ccc2ccc(=O)oc2c1)c1ccco1	KLK7 zymogen act 179.6 (not shown: Neddyl block) | KLK7 act conf 705.4 | EDANS interfere 729.3
O=C(COC(=O)c1ccc(Br)o1)Nc1cccc(S(=O)(=O)N2CCCCC2)c1	none
Cc1nn(Cc2ccccc2Cl)c(C)c1NC(=O)c1noc2c1CCCCC2	none
O=C(COc1ccc(-c2nnco2)cc1)Nc1c(F)cccc1F	none
COc1cccc(/C=C/C(=O)Nc2ccc(C(=O)Nc3cccc(S(N)(=O)=O)c3)cc2)c1OC	KLK7 zymogen act 76.9 (not shown: Neddyl block) | KLK7 act conf 79.0 | EDANS interfere 82.6
CCC(Oc1ccccc1F)C(=O)NCCN1CCOCC1 (stereo not drawn)	none
COc1ccc(N2C3=C(C(=O)CC(C)(C)C3)C(c3cnn(C)c3)C3=C2CC(C)(C)CC3=O)cc1	KLK7 zymogen act 21 (not shown: Neddyl block) | KLK7 act conf inactive | EDANS interfere inactive
CCN1CCN(c2cc(C)c3cc(NC(=S)N4CC(C)CC(C)C4)ccc3n2)CC1 (stereo not drawn)	KLK7 zymogen act 14.0 | KLK7 act conf inactive | EDANS interfere inactive
CC(C)Sc1nc(N)c2c3c(sc2n1)CN(C)CC3	none
Cc1cc(C)c(S(=O)(=O)NCc2ccccn2)cc1C	none
O=C1C(C2=NC(c3ccccn3)C3C(=O)N(c4ccccc4)C(=O)C23)=C(O)c2ccccc21 (stereo not drawn)	KLK7 zymogen act 24.5 | KLK7 act conf inactive | EDANS interfere inactive
CN1/C(=C\C(=O)COC(=O)Cn2nnc(-c3ccccc3)n2)C(C)(C)c2ccccc21	MT1-MMP act inh 39
O=C(NNS(=O)(=O)c1ccccc1[N+](=O)[O-])c1cc2ccccc2cc1O	KLK7 zymogen act 14.3 | KLK7 act conf 21.5 | EDANS interfere 19.9
CCOC(=O)c1cc2c(=O)n3ccccc3nc2n(Cc2ccco2)c1=NC(=O)c1ccccc1OC	none (not shown: Neddyl block)
CCN1C(=O)c2cccc3c(S(=O)(=O)NCc4ccccc4)ccc1c23	KLK7 zymogen act 34.5, Neddyl block active | KLK7 act conf inactive | EDANS interfere inactive
Cc1c(Br)c(=O)oc2c(Br)c(O)c(O)cc12	none (not shown: Neddyl block)
O=C(NCc1ccco1)C(c1ccccc1)N(CC1CCCO1)C(=O)Cn1nnc2ccccc21 (stereo not drawn)	none

Compound activity deposited in PubChem by several laboratories.
